Paper PMC2233905 (The Journal of General Physiology, 2004)
Blank lines part the entries; values can stand above or below the compound they belong to.

Columns and labels:
[1] = tested on: K^+ current of rat sympathetic neurons; settings: cited from earlier work
hEag1 channels [2] = biological target: T1, hEag1 channels (Homo sapiens, UniProt O95259); experiment: Outside-out patch recordings of hEag1 currents; assay type: cell-based
T1 sequence (O95259 1-989): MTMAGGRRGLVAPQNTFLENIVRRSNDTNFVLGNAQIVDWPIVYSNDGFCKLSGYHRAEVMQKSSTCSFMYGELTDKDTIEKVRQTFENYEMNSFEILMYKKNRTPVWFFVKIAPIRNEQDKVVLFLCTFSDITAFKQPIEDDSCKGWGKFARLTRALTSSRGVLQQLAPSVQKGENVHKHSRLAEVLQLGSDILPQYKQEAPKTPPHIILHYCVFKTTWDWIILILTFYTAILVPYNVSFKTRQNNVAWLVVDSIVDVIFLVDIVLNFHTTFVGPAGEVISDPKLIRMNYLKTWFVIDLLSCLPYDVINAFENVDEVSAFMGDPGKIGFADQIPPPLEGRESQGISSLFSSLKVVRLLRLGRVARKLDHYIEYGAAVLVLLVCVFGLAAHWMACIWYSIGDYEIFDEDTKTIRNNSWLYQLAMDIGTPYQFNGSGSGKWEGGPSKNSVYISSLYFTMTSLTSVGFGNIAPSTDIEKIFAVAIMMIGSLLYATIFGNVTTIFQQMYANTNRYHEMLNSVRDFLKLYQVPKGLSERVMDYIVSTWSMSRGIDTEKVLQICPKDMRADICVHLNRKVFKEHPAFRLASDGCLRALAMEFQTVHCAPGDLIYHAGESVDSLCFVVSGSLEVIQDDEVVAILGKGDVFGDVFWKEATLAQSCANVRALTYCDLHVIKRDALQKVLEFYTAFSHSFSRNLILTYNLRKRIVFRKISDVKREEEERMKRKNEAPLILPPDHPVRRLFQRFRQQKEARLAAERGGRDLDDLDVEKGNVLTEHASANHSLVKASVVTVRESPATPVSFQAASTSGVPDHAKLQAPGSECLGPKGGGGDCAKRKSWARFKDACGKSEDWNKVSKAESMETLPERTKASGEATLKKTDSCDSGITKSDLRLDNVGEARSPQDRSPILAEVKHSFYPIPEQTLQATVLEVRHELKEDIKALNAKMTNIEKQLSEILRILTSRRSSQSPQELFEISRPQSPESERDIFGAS
Summary of the method: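 Outside-out patches from hEag1-expressing cells at room temperature. Successive 6-s recordings at 80 mV; drug applied to the extracellular face for 2.5 s, then removed. Currents were divided point-wise by control traces, and the time course was fitted with a single exponential to give the block or equilibration time constant and the steady-state fraction blocked.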

hEag1 channels [3] = biological target: T1, hEag1 channels; experiment: Whole-cell patch-clamp of hEag1 currents in stably transfected HEK-293 cells; assay type: cell-based
[4] = Ionization: pKa and calculated protonated fractions; assay type: physicochemical
Summary of the method: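 Fractions of unprotonated, monoprotonated and diprotonated test compound were calculated from its two pKa values at pH 6.4, 7.4 and 8.4. The diprotonated percentage was 100 × [H+]2 divided by the summed-species denominator. Protonated fractions in the pH 7.4 recording solution were predicted the same way.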

hEag1 channels [5] = biological target: T1, hEag1 channels; experiment: Inside-out patch recordings of hEag1 currents; assay type: cell-based
Summary of the method: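 Inside-out patches from hEag1-expressing cells at room temperature. Pipette: 145 NaCl, 5 KCl, 3 CaCl2, 1 MgCl2, 10 HEPES/NaOH pH 7.4. Successive 6-s pulses at 80 mV with drug applied for 2.5 s. Current ratios to preapplication traces were fitted with a single exponential to give the block time constant.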

hEag1 channels [6] = biological target: T1, hEag1 channels; experiment: Cell-attached patch recordings of hEag1 currents, drug in bath; assay type: cell-based; settings: 140 mM external K+, 60 mV
Summary of the method: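 hEag1-expressing cells grown 24–72 h on poly-L-lysine-coated coverslips; cell-attached patches at room temperature. Bath held 140 mM K+; pipette held control external solution (160 NaCl, 2.5 KCl, 2 CaCl2, 1 MgCl2, 10 HEPES, pH 7.4) without glucose. 1-s steps to 60 mV from −70 mV were recorded before, during and after washout of bath-applied drug.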

melanoma cells = settings: ref Gavrilova-Ruch et al., 2002; cited from earlier work
[7] = 10 μM imipramine or 1 μM astemizole
[8] = 200 μM internal TEA, 80 mV, 10 μM imipramine or 1 μM astemizole
[9] = control, 80 mV, 10 μM imipramine or 1 μM astemizole

- effect on current, applied to the extracellular side in outside-out patches (hEag1 channels [2]; 5 μM, external and internal pH 7.4): virtually no effect
Structure (SMILES): C[N+](C)(C)CCCN1c2ccccc2CCc2ccccc21.[I-] [N-methyl-imipramine, N-methyl-imipramine iodide]

- hEag1 current blocked (hEag1 channels [3]; 80 mV, 200 μM in the internal solution (unpublished data)): ~50%
- hEag1 current blocked (hEag1 channels [3]; 80 mV, 7 mM in the external solution (unpublished data)): ~50%
Structure (SMILES): CC[N+](CC)(CC)CC [TEA]

Further lines, the compound ahead of its results:

Structure (SMILES): C[N+](C)(C)CCC=C1c2ccccc2CCc2ccccc21 [N-methyl-amitriptyline]
- effect on whole-cell K+ current when included in the patch pipette ([1]; 50 μM in pipette, ref Wooltorton and Mathie (1995)): does not inhibit

Structure (SMILES): CN(C)CCC=C1c2ccccc2CCc2ccccc21 [amitriptyline]
- current blocked ([1]; 50 μM, ref Wooltorton and Mathie, 1995): ~90%

Structure (SMILES): CN(C)CCCN1c2ccccc2CCc2ccccc21 [imipramine]
- time constant of block (equilibration of neutral drug) in outside-out patches (hEag1 channels [2]; bath pH 6.0, pipette pH 7.4): 182 ms
- inhibition at 25 µM (hEag1 channels [2]; read-out: current inhibition in outside-out patches): ~30%
- protonated fraction ([4]; pH 6.0): 99.97%
- predicted protonated fraction ([4]; pH 7.4 recording solution): 99%
- effect on current, direct application to inside-out patches (hEag1 channels [5]; 25 μM, bath pH 6.0, 80 mV): complete current suppression
- time constant of block in inside-out patches (hEag1 channels [5]; bath pH 6.0, pipette pH 7.4, 80 mV): 155 ms
- reversal of block on 2-s washout during the depolarization (hEag1 channels [5]; inside-out patches): fully reversed
- block of channels in cell-attached patches by bath application (hEag1 channels [6]): blocked
- effect on proliferation rate (melanoma cells): significant reduction
- voltage dependence of block (hEag1 channels [3]): strongly voltage dependent
- k of exponential fit to τclose(V) (tail current deactivation) (hEag1 channels [3]; [7]): −0.039
- τ(0) of exponential fit to τclose(V) (tail current deactivation) (hEag1 channels [3]; [7]): 65.13 ms
- effect on whole-cell current when added to the intracellular solution (hEag1 channels [3]; 100 μM in intracellular pH 6.4 solution (unpublished data)): no evident reduction
- reduction of potency in the presence of internal TEA (hEag1 channels [3]; 200 μM internal TEA): ~50%
- current blocked (hEag1 channels [3]; [8]): 39 ± 3%
- τblock (hEag1 channels [3]; [8]): 86 ± 5 ms
- effect of external TEA on the block (hEag1 channels [3]; 7 mM external TEA): did not affect
- current blocked (hEag1 channels [3]; [9]): 77 ± 2%
- τblock (hEag1 channels [3]; [9]): 35 ± 4 ms
- slope of logIC50 versus difference between pHext and pHint (hEag1 channels [3]; linear fit): −0.86
- slope of linear fit of τblock^−1 versus concentration (hEag1 channels [3]; nonsaturating concentrations, 80 mV): 2.5 s^−1μM^−1
- slope of linear fit of τblock^−1 versus concentration (hEag1 channels [3]; pHext 7.4, pHint 6.4): 12.6 s^−1μM^−1
- time constant of block washout (hEag1 channels [3]; pHext 7.4, pHint 6.4): 46 ± 8 s
- slope of linear fit of τblock^−1 versus concentration (hEag1 channels [3]; pHext 7.4, pHint 7.4): 3.4 s^−1μM^−1
- time constant of block washout (hEag1 channels [3]; pHext 7.4, pHint 7.4): 19 ± 6 s
- slope of linear fit of τblock^−1 versus concentration (hEag1 channels [3]; pHext 7.4, pHint 8.4): 0.9 s^−1μM^−1
- time constant of block washout (hEag1 channels [3]; pHext 7.4, pHint 8.4): 6 ± 1 s
- Hill coefficient of fit to τblock versus concentration (hEag1 channels [3]; whole-cell, 80 mV): 1.27
- time constant of current decay (τblock) at the IC50 concentration (hEag1 channels [3]; whole-cell, 80 mV): ~50 ms
- τblock, maximum of Hill fit (hEag1 channels [3]; whole-cell, 80 mV): 86.7 ms
- τblock, minimum of Hill fit (hEag1 channels [3]; whole-cell, 80 mV): 11.6 ms
- fraction of the membrane electric field sensed at the binding site (hEag1 channels [3]; z = 1, fit of IC50 versus test potential): 39%
